Measured values pooled from the literature.
Each line is one published result; the experiments were not run side by side.
Cell line: T47D
Observed: cell growth or viability

SMILES | test | conditions | quantity | value
CC/C(=C(/c1ccc(OCCNC)cc1)c1ccc(B2OC(C)(C)C(C)(C)O2)cc1)c1ccccc1 |  | 5 days | IC50 | 8730 nM
COc1cccc(Oc2ccccc2NC(=O)CNC(=O)c2cccc3ccccc23)c1 | SRB | 48 h | GI50 | 138 nM
O=C1Nc2ccccc2C1=NNc1nnc2n1N=C(c1ccccc1)CS2 | SRB | 10 µM | inhibition | 36%
COc1ccc(C(=O)/C=C/c2cccc(Cl)c2)cc1S(N)(=O)=O | SRB | 48 h | GI50 | 2100 nM
COc1ccc(-c2ccc(-c3ccc(C(=N)N)nc3)s2)cc1 | SRB |  | GI50 | 1920 nM
O=C1C[C@@H](c2ccc(O)cc2)Oc2cc(O)cc(O)c21 | MTT | 48 h | IC50 | 4170 nM
CCCCCCCC(=O)NCC(=O)OC | MTT | 10 µM, 48 h | inhibition | 23%
CC[C@H](C)C(=O)O[C@H]1C[C@H](O)C=C2C=C[C@H](C)[C@H](CC[C@@H](O)C[C@@H](O)CC(=O)O)[C@H]21 | SRB | 72 h | IC50 | 133 µg/mL
CC/C(=C(\c1ccc(O)cc1)c1ccc(OCCNC)cc1)c1ccccc1 |  | 5 days | IC50 | 4290 nM
COc1ccc(-c2ccc(-c3ccc(C(=N)N)nc3)s2)cc1Cl | SRB |  | GI50 | 1990 nM
COc1ccccc1/C=C/C(=O)c1ccc(OC)c(S(N)(=O)=O)c1 | SRB | 10 µM | inhibition | 83%
